Converted amounts (≈) assume the structure as drawn.
How the values were obtained:
Type in all cases: functional
Conditions in all cases: read-out: ED50 (the source's name)
[1] = system: Panagrellus redivivus; assay: Antinematodal activity against Panagrellus redivivus after 24 hrs by microscopy
Summary of the method: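 P. redivivus were kept in aseptic liquid Basal Heme medium at room temperature and subcultured before testing. Worms were suspended in physiological saline and diluted to 20-25 per 48 μL aliquot, with triplicate wells per treatment. 2 μL of 50% DMSO, alone or with compound, was added. Plates were covered and humidified, and mortality was scored microscopically at 24 h.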

[2] = system: Bursaphelenchus xylophilus; assay: Antinematodal activity against Bursaphelenchus xylophilus after 24 hrs by microscopy
Summary of the method: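 B. xylophilus were grown on PDB agar carrying Botrytis cinerea, kept at room temperature and subcultured before the assay. They were diluted in physiological saline to 20-25 worms per 48 μL and dispensed into three wells per treatment. 2 μL of 50% DMSO, with or without compound, was added. Plates were covered and held in a humid chamber. Dead worms were counted microscopically at 24 h.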

[3] = system: Caenorhabditis elegans; assay: Antinematodal activity against Caenorhabditis elegans after 24 hrs by microscopy
Summary of the method: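 C. elegans were grown on NG agar carrying an E. coli strain, kept at room temperature and subcultured before the assay. Worms in physiological saline were diluted to 20-25 per 48 μL, with three wells per treatment. Each well received 2 μL of 50% DMSO or 50% DMSO containing compound. Plates were covered in a humid chamber, and dead worms were counted by microscopy after 24 h.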

SMILES	EC50 [1]	EC50 [2]	EC50 [3]
CN1C(=O)[C@]23SS[C@]1(C)C(=O)N2[C@H]1Nc2ccccc2[C@@]1(c1c[nH]c2ccccc12)[C@@H]3O [GLIOCLADINE C]	250 µg/mL (≈ 538 µM)	> 400 µg/mL	200 µg/mL (≈ 431 µM)
CN1C(=O)[C@]23SSSS[C@]1(C)C(=O)N2[C@H]1Nc2ccccc2[C@@]1(c1c[nH]c2ccccc12)[C@@H]3O [GLIOCLADINE E]	250 µg/mL (≈ 473 µM)	> 400 µg/mL	200 µg/mL (≈ 378 µM)
CN1C(=O)C23SSSS[C@]1(C)C(=O)N2[C@H]1Nc2ccccc2[C@@]1([C@@]12c4ccccc4N[C@@H]1N1C(=O)[C@@]4(C)SS[C@]1(C(=O)N4C)[C@H]2O)[C@@H]3O [GLIOCLADINE B]	25 µg/mL (≈ 32.9 µM)	> 400 µg/mL	30 µg/mL (≈ 39.4 µM)
CC[C@@]12SS[C@]3(C(=O)N1C)[C@@H](O)[C@]1([C@@]45c6ccccc6N[C@@H]4N4C(=O)[C@@]6(C)SS[C@]4(C(=O)N6C)[C@H]5O)c4ccccc4N[C@@H]1N3C2=O	80 µg/mL (≈ 113 µM)	> 400 µg/mL	50 µg/mL (≈ 70.3 µM)
CN1C(=O)[C@]23SSS[C@]1(C)C(=O)N2[C@H]1Nc2ccccc2[C@@]1(c1c[nH]c2ccccc12)[C@@H]3O [GLIOCLADINE D]	250 µg/mL (≈ 503 µM)	> 400 µg/mL	200 µg/mL (≈ 403 µM)
CN1C(=O)[C@@]23C[C@]4([C@@]56c7ccccc7N[C@@H]5N5C(=O)[C@@]7(C)SS[C@]5(C(=O)N7C)[C@H]6O)c5ccccc5N[C@@H]4N2C(=O)[C@]1(C)SS3	40 µg/mL (≈ 58.7 µM)	> 400 µg/mL	10 µg/mL (≈ 14.7 µM)
CN1C(=O)[C@]23SS[C@@]1(C)C(=O)N2[C@H]1Nc2ccccc2[C@@]1([C@@]12c4ccccc4N[C@@H]1N1C(=O)[C@@]4(C)SS[C@]1(C(=O)N4C)[C@H]2O)[C@@H]3O [VERTICILLIN A]	80 µg/mL (≈ 115 µM)	> 400 µg/mL	30 µg/mL (≈ 43.1 µM)
CN1C(=O)[C@]23SSS[C@]1(C)C(=O)N2[C@H]1Nc2ccccc2[C@@]1([C@@]12c4ccccc4N[C@@H]1N1C(=O)[C@@]4(C)SS[C@]1(C(=O)N4C)[C@H]2O)[C@@H]3O [GLIOCLADINE A]	50 µg/mL (≈ 68.6 µM)	> 400 µg/mL	25 µg/mL (≈ 34.3 µM)

Source: ChEMBL document CHEMBL1151267, “Nematicidal epipolysulfanyldioxopiperazines from Gliocladium roseum” (2005)
